# Assay results published in article PMC3495079 (Biochemistry, 2012).
# Assays:
# ScDcpS [1] = molecular target: T1, ScDcpS (Saccharomyces cerevisiae, UniProt Q06151); assay: HPLC analysis of cap analog hydrolysis by recombinant DcpS; type: biochemical, S. cerevisiae; details: 15 μM substrate; for Hydrolysis by DcpS (HPLC): up to 24 h
# In short: (§1)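 His-tagged recombinant enzyme was expressed in E. coli and purified by Ni-NTA and gel filtration. Cap analog (15 μM) was preincubated 10 min, then DcpS was added at 0.02 or 0.2 μM. Buffers were Tris/MgAc/(NH4)2SO4 at 37 °C, or Tris/KCl/EDTA/DTT at 20 °C. Aliquots were taken at 5–60 min and 24 h and heat-stopped (97 °C, 2.5 min). Reverse-phase HPLC used a methanol/KH2PO4 gradient with A260 and fluorescence detection. Products were identified by retention time, and % substrate hydrolyzed was recorded.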
# AsDcpS [2] = molecular target: T2, AsDcpS (Ascaris suum, UniProt D3K0N9); assay: HPLC analysis of cap analog hydrolysis by recombinant DcpS; type: biochemical, A. suum; details: 15 μM substrate; for Hydrolysis by DcpS (HPLC): up to 24 h
# T2 sequence (D3K0N9 whole entry): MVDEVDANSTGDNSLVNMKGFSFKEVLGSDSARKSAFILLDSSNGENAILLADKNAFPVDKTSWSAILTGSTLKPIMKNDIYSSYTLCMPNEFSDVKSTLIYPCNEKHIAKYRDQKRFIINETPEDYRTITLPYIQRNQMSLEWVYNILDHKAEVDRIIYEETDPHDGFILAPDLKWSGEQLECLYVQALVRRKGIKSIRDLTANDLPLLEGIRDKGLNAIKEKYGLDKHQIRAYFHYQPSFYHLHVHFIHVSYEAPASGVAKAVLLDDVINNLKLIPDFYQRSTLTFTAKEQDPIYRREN
# CeDcpS [3] = molecular target: T3, CeDcpS (Caenorhabditis elegans, UniProt G5EFS4); assay: HPLC analysis of cap analog hydrolysis by recombinant DcpS; type: biochemical, C. elegans; details: 15 μM substrate; for Hydrolysis by DcpS (HPLC): up to 24 h
# T3 sequence (G5EFS4 1-311): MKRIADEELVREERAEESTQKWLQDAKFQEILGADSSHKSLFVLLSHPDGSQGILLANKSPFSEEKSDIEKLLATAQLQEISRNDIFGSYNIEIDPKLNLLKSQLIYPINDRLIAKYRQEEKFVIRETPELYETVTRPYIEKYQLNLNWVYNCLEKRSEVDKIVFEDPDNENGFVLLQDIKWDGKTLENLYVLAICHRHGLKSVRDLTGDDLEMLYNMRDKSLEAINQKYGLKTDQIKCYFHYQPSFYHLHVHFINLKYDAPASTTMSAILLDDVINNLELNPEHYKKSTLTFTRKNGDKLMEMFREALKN
# In short: as §1
# AsDcpS [4] = molecular target: T2, AsDcpS; assay: Fluorescence titration; type: binding, A. suum; details: for Equilibrium association constant KAS, AsDcpS: 20 °C, 50 mM Tris HCl, 200 mM KCl, 0.5 mM EDTA, 1 mM DTT, pH 7.6
# HsDcpS [5] = molecular target: T4, HsDcpS (Homo sapiens, UniProt Q96C86); assay: HPLC analysis of cap analog hydrolysis by recombinant DcpS; type: biochemical; details: for Hydrolysis by DcpS (HPLC): up to 24 h
# T4 sequence (Q96C86 1-337): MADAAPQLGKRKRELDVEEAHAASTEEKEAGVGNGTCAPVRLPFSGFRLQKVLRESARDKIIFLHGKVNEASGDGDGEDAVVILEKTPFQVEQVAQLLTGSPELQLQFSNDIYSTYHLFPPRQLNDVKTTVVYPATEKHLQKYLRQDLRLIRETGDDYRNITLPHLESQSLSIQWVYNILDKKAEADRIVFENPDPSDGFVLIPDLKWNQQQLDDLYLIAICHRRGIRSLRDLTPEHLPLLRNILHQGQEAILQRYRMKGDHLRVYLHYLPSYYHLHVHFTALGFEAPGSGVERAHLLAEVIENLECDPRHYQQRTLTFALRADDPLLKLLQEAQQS
# In short: as §1
# CeDcpS [6] = molecular target: T3, CeDcpS; assay: Fluorescence titration; type: binding, C. elegans; details: for Equilibrium association constant KAS, CeDcpS: 20 °C, 50 mM Tris HCl, 200 mM KCl, 0.5 mM EDTA, 1 mM DTT, pH 7.6
# In short: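 His-tagged CeDcpS was expressed in E. coli and purified by Ni-NTA and gel filtration. Binding was read as quenching of intrinsic Trp fluorescence using time-synchronized titration. Ligand solutions of increasing concentration (5 μM–2 mM) were added to 0.2 μM initial protein. Excitation was 280 nm and emission 340 nm, corrected for dilution and inner filter. KAS was fitted by non-linear regression and reported as a weighted average of 3–5 titrations.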
# [7] = test system: recombinant C. elegans decapping scavenger; assay: Competitor inhibition of CeDcpS hydrolytic activity; type: biochemical
# HsDcpS [8] = molecular target: T4, HsDcpS; details: 20 °C, 50 mM Tris HCl, 200 mM KCl, 0.5 mM EDTA, 1 mM DTT, pH 7.6; cited from earlier work
# CeDcpS [9] = molecular target: T3, CeDcpS; details: substrate of CeDcpS; cited from earlier work
# ScDcpS [10] = molecular target: T1, ScDcpS; details: substrate of ScDcpS; cited from earlier work
# AsDcpS [11] = molecular target: T2, AsDcpS; assay: Inhibition of DcpS hydrolysis of m^7GpppG, HPLC; type: biochemical, A. suum
# ScDcpS [12] = molecular target: T1, ScDcpS; assay: Inhibition of DcpS hydrolysis of m^7GpppG, HPLC; type: biochemical, S. cerevisiae
# In short: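 Yeast DcpS (His-tagged, E. coli-expressed, Ni-NTA plus gel filtration) used at 0.10 μM to give 50% uninhibited conversion in 10 min. Substrate m7GpppG 15 μM; test compound 0.1–50 μM; buffer 50 mM Tris HCl, 200 mM KCl, 0.5 mM EDTA, 1 mM DTT, pH 7.6; 20 °C. Stopped at 97 °C for 2.5 min, analysed by reverse-phase HPLC. IC50 from substrate-conversion plot; Ki via tight-binding competitive equation.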
# HsDcpS [13] = molecular target: T4, HsDcpS; assay: Inhibition of DcpS hydrolysis of m^7GpppG, HPLC; type: biochemical
# CeDcpS [14] = molecular target: T3, CeDcpS; assay: Inhibition of DcpS hydrolysis of m^7GpppG, HPLC; type: biochemical, C. elegans
# In short: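 Recombinant His-tagged C. elegans DcpS was expressed in E. coli and purified by Ni-NTA and gel filtration. Enzyme at 0.02 μM, m7GpppG 15 μM, test compound 0.1–50 μM, in 50 mM Tris HCl, 200 mM KCl, 0.5 mM EDTA, 1 mM DTT, pH 7.6. Preincubated 10 min, reacted 10 min at 20 °C, heat-stopped, products by reverse-phase HPLC. IC50 taken from conversion versus concentration; Ki from tight-binding competitive equation.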
# HsDcpS [15] = molecular target: T4, HsDcpS; assay: Fluorescence titration; type: binding; details: ratio of KAS values
# [16] = condition (1): 37 °C, pH 8.0, 0.02 or 0.2 μM DcpS
# [17] = condition (2): 20 °C, pH 7.6, 0.2 μM DcpS
# [18] = condition (1): 37 °C, pH 8.0, 15 μM substrate, 0.02 or 0.2 μM DcpS
# [19] = condition (2): 20 °C, pH 7.6, 15 μM substrate, 0.2 μM DcpS
# [20] = after 60 min, 20 °C, pH 7.6, 0.02 μM DcpS
# T1 sequence (Q06151 whole entry): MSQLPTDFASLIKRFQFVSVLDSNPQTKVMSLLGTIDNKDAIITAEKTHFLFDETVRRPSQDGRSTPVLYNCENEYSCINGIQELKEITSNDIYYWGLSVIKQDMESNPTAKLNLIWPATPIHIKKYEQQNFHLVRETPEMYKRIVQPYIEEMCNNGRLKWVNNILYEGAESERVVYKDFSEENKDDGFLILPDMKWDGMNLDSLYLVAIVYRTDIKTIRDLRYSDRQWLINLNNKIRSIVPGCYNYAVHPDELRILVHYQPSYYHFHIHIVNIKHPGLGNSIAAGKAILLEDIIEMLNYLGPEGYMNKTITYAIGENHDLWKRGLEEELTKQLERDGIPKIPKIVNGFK
SMILES,Hydrolysis by DcpS (HPLC) (ScDcpS [1]; [16]),Hydrolysis by DcpS (HPLC) (ScDcpS [1]; [17]),Hydrolysis by DcpS (HPLC) (AsDcpS [2]; [16]),Hydrolysis by DcpS (HPLC) (AsDcpS [2]; [17]),Hydrolysis by DcpS (HPLC) (CeDcpS [3]; [16]),Hydrolysis by DcpS (HPLC) (CeDcpS [3]; [17]),"Equilibrium association constant KAS, AsDcpS (AsDcpS [4]) [µM⁻¹]",Hydrolysis by DcpS (HPLC) (HsDcpS [5]; [18]),Hydrolysis by DcpS (HPLC) (HsDcpS [5]; [19]),"Equilibrium association constant KAS, CeDcpS (CeDcpS [6]) [µM⁻¹]","Equilibrium association constant KAS, HsDcpS (HsDcpS [8]) [µM⁻¹]",other results
"CN(C)c1nc2c(c(=O)[nH]1)[n+](C)cn2[C@@H]1O[C@H](COP(=O)(O)OP(=O)(O)O)[C@@H](O)[C@H]1O [m3^2,2,7GDP, 2,2,7-trimethylguanosine diphosphate]",not degraded,resistant to cleavage,not degraded,resistant to cleavage,not degraded,resistant to cleavage,0.53 ± 0.16,not degraded,resistant to cleavage,1.44 ± 0.26,–,–
"CN(C)c1nc2c(c(=O)[nH]1)[n+](C)cn2[C@@H]1O[C@H](COP(=O)(O)O)[C@@H](O)[C@H]1O [m3^2,2,7GMP]",–,–,–,–,–,–,0.28 ± 0.27,–,–,2.88 ± 0.67,–,–
"C[n+]1cn([C@@H]2O[C@H](COP(=O)(O)O)[C@@H](O)[C@H]2O)c2nc(N)[nH]c(=O)c21 [m^7GMP, 7-methylguanosine monophosphate]",–,–,–,–,–,–,26.35 ± 1.84,–,–,8.00 ± 0.65,19 ± 1,"Competitor concentration for 50% inhibition, fold higher than for m^7GDP [7]: about 20 fold"
Cn1c[n+]([C@@H]2O[C@H](COP(=O)(O)OP(=O)([O-])OP(=O)(O)OC[C@H]3O[C@@H](n4cnc5c(=O)[nH]c(N)nc54)[C@H](O)[C@@H]3O)[C@@H](O)[C@H]2O)c2nc(N)[nH]c(=O)c21 [m^7GpppG],very fast,–,very fast,–,very fast,–,–,very fast,–,–,–,"Time to complete conversion of the substrate to products (ScDcpS [1]; [17]): less than 3 minutes; Km (CeDcpS [9]): 1.17 ± 0.14 µM; Extent of decapping (% of hydrolyzed substrate) (AsDcpS [2]; [20]): 95%; Time to complete conversion of the substrate to products (AsDcpS [2]; [17]): less than 3 minutes; Km (ScDcpS [10]): 0.14 µM; Extent of decapping (% of hydrolyzed substrate) (CeDcpS [3]; [20]): 95%; Time to complete conversion of the substrate to products (CeDcpS [3]; [17]): less than 3 minutes; Extent of decapping (% of hydrolyzed substrate) (HsDcpS [5]; after 60 min, 20 °C, pH 7.6, 15 μM substrate, 0.02 μM DcpS): 95%; Cleavage efficiency by HsDcpS, fold higher than m^7GTP (HsDcpS [5]; condition (2), 0.02 μM DcpS, Figure 3): ~ 2 fold; Time to complete conversion of the substrate to products (HsDcpS [5]; [19]): less than 3 minutes"
"C[n+]1cn([C@@H]2O[C@H](COP(=O)(O)OP(=O)([O-])O)[C@@H](O)[C@H]2O)c2nc(N)[nH]c(=O)c21 [m^7GDP, 7-methylguanosine diphosphate]",not degraded,resistant to cleavage,not degraded,resistant to cleavage,not degraded,resistant to cleavage,–,not degraded,resistant to cleavage,–,114 ± 8,IC50 (AsDcpS [11]): 1440 ± 110 nM; IC50 (ScDcpS [12]): 3950 ± 230 nM; Ki (ScDcpS [12]): 36 ± 2 nM; IC50 (HsDcpS [13]): 4170 ± 500 nM; Kd (AsDcpS [4]): 5.4 nM; Kd (CeDcpS [6]): 10.3 nM; IC50 (CeDcpS [14]): 2170 ± 130 nM; Ki (CeDcpS [14]): 156 ± 20 nM; Fold higher affinity of human DcpS compared to m^7GMP (HsDcpS [15]): 6 fold
